Results as given in ChEMBL document CHEMBL2034938, “Convenient synthesis of novel geiparvarin analogs with potential anti-cancer activity via click chemistry” (Eur J Med Chem, 2012).

Experiments:
[1] = Cytotoxicity against human L02 cells by after 48 hrs by MTT assay; assay type: cell-based; settings: L02, 48 h
In short: (§1)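 MTT assay; cell lines obtained from Shanghai Institute of Biological Sciences, CAS. Compounds in DMSO stock (10 g/L), diluted in medium just before use. Cells seeded at 8000/well; compound added 24 h later, in duplicate. After 48 h at 37 °C, 5% CO₂, MTT (5 mg/mL in PBS) added for 4 h. Formazan dissolved in DMSO; absorbance read at 570 nm. IC50 taken as the concentration giving 50% growth inhibition.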

SGC-7901 = experiment: Cytotoxicity against human SGC7901 cells by after 48 hrs by MTT assay; assay type: functional, cell-based; settings: SGC-7901, 48 h; in short: as §1
A549 [2] = experiment: Cytotoxicity against human A549 cells by after 48 hrs by MTT assay; assay type: functional, cell-based; settings: A549, 48 h; in short: as §1
HeLa = experiment: Cytotoxicity against human HeLa cells by after 48 hrs by MTT assay; assay type: functional, cell-based; in short: as §1
[3] = Cytotoxicity against human QGY7701 cells by after 48 hrs by MTT assay; assay type: functional, cell-based; settings: QGY7701, 48 h; in short: as §1
SW480 = experiment: Cytotoxicity against human SW480 cells by after 48 hrs by MTT assay; assay type: functional, cell-based; settings: SW480, 48 h; in short: as §1
MDA-MB-231 = experiment: Cytotoxicity against human MDA-MB-231 cells by after 48 hrs by MTT assay; assay type: functional, cell-based; settings: MDA-MB-231, 48 h; in short: as §1
A549 [4] = experiment: Induction of apoptosis in human A549 cells assessed as viable cells at 1 uM after 48 hrs by annexinV/propidium iodide staining-based flow cytometric analysis ( Rvb = 95.96%); assay type: functional; settings: A549, 48 h, read-out: Activity
A549 [5] = experiment: Induction of apoptosis in human A549 cells assessed as early apoptotic cells at 1 uM after 48 hrs by annexinV/propidium iodide staining-based flow cytometric analysis ( Rvb = 0.15%); assay type: functional
A549 [6] = experiment: Induction of apoptosis in human A549 cells assessed as late apoptotic cells at 1 uM after 48 hrs by annexinV/propidium iodide staining-based flow cytometric analysis (reference value: 0.16%); assay type: functional
A549 [7] = experiment: Induction of apoptosis in human A549 cells assessed as viable cells at 2 uM after 48 hrs by annexinV/propidium iodide staining-based flow cytometric analysis ( Rvb = 95.96%); assay type: functional; settings: A549, 48 h, read-out: Activity
A549 [8] = experiment: Induction of apoptosis in human A549 cells assessed as early apoptotic cells at 2 uM after 48 hrs by annexinV/propidium iodide staining-based flow cytometric analysis ( Rvb = 0.15%); assay type: functional
A549 [9] = experiment: Induction of apoptosis in human A549 cells assessed as late apoptotic cells at 2 uM after 48 hrs by annexinV/propidium iodide staining-based flow cytometric analysis (reference value: 0.16%); assay type: functional
A549 [10] = experiment: Induction of apoptosis in human A549 cells assessed as viable cells at 4 uM after 48 hrs by annexinV/propidium iodide staining-based flow cytometric analysis ( Rvb = 95.96%); assay type: functional; settings: A549, 48 h, read-out: Activity
A549 [11] = experiment: Induction of apoptosis in human A549 cells assessed as early apoptotic cells at 4 uM after 48 hrs by annexinV/propidium iodide staining-based flow cytometric analysis ( Rvb = 0.15%); assay type: functional
A549 [12] = experiment: Induction of apoptosis in human A549 cells assessed as late apoptotic cells at 4 uM after 48 hrs by annexinV/propidium iodide staining-based flow cytometric analysis (reference value: 0.16%); assay type: functional
A549 [13] = experiment: Induction of apoptosis in human A549 cells assessed as viable cells at 8 uM after 48 hrs by annexinV/propidium iodide staining-based flow cytometric analysis ( Rvb = 95.96%); assay type: functional; settings: A549, 48 h, read-out: Activity
A549 [14] = experiment: Induction of apoptosis in human A549 cells assessed as early apoptotic cells at 8 uM after 48 hrs by annexinV/propidium iodide staining-based flow cytometric analysis ( Rvb = 0.15%); assay type: functional
A549 [15] = experiment: Induction of apoptosis in human A549 cells assessed as late apoptotic cells at 8 uM after 48 hrs by annexinV/propidium iodide staining-based flow cytometric analysis (reference value: 0.16%); assay type: functional
A549 [16] = experiment: Induction of apoptosis in human A549 cells assessed as necrotic cells at 2 uM after 48 hrs by annexinV/propidium iodide staining-based flow cytometric analysis (reference value: 3.72%); settings: A549, 48 h
A549 [17] = experiment: Induction of apoptosis in human A549 cells assessed as necrotic cells at 4 uM after 48 hrs by annexinV/propidium iodide staining-based flow cytometric analysis (reference value: 3.72%); settings: A549, 48 h
A549 [18] = experiment: Induction of apoptosis in human A549 cells assessed as necrotic cells at 8 uM after 48 hrs by annexinV/propidium iodide staining-based flow cytometric analysis (reference value: 3.72%); settings: A549, 48 h
A549 [19] = experiment: Induction of apoptosis in human A549 cells after 48 hrs by annexinV/propidium iodide staining-based flow cytometric analysis; assay type: functional, cell-based

SMILES	IC50 [1]	IC50 (SGC-7901)	IC50 (A549 [2])	IC50 (HeLa)	IC50 [3]	IC50 (SW480)	IC50 (MDA-MB-231)	also measured
O=c1[nH]cc(F)c(=O)[nH]1 [FLUOROURACIL]	46.6 µM	6.04 µM						
O=c1ccoc2cc(OCc3cn(Cc4ccc(F)cc4)nn3)ccc12	> 300 µM	> 100 µM	> 100 µM	12 µM	14.4 µM	11.2 µM	> 100 µM	
COc1ccc(Cn2cc(COc3ccc4c(=O)ccoc4c3)nn2)cc1	> 300 µM	> 100 µM	16.5 µM	14.4 µM	56.6 µM	20.4 µM	> 100 µM	
O=c1ccoc2cc(OCc3cn(Cc4cccc(Br)c4)nn3)ccc12	> 300 µM	> 100 µM	> 100 µM	> 100 µM	17.6 µM	> 100 µM	> 100 µM	
O=c1ccoc2cc(OCc3cn(Cc4ccccc4F)nn3)ccc12	> 300 µM	> 100 µM	10.8 µM	> 100 µM	36.9 µM	11.4 µM		
C/C(=C\COc1ccc2ccc(=O)oc2c1)C1=CC(=O)C(C)(C)O1 [GEIPARVARIN]	> 300 µM	7.59 µM	18 µM	9.09 µM	17.7 µM	20.3 µM	9.88 µM	viability at 1 µM (A549 [4]): 90.7%; Activity (A549 [5]): 6.19%; Activity (A549 [6]): 1.32%; viability at 2 µM (A549 [7]): 77%; Activity (A549 [8]): 11.51%; Activity (A549 [9]): 5.25%; viability at 4 µM (A549 [10]): 71.7%; Activity (A549 [11]): 18.87%; Activity (A549 [12]): 4.27%; viability at 8 µM (A549 [13]): 65.3%; Activity (A549 [14]): 25.25%; Activity (A549 [15]): 3.56%; necrotic cells at 2 µM (A549 [16]): 4.26%; necrotic cells at 4 µM (A549 [17]): 5.13%; necrotic cells at 8 µM (A549 [18]): 5.87%
CC(C)(C)c1ccc(Cn2cc(COc3ccc4c(=O)ccoc4c3)nn2)cc1	> 300 µM	> 100 µM	> 100 µM	17.6 µM	> 100 µM	28.8 µM	> 100 µM	
O=c1ccoc2cc(OCc3cn(Cc4ccc(Cl)cc4)nn3)ccc12	> 300 µM	> 100 µM	> 100 µM	37.6 µM	41.7 µM	> 100 µM	> 100 µM	
O=c1ccoc2cc(OCc3cn(Cc4ccc(Cl)cc4Cl)nn3)ccc12	> 300 µM	> 100 µM	5.26 µM	80.6 µM	13.3 µM	> 100 µM	> 100 µM	viability at 1 µM (A549 [4]): 88.4%; Activity (A549 [5]): 7.13%; Activity (A549 [6]): 2.31%; viability at 2 µM (A549 [7]): 76.4%; Activity (A549 [8]): 17.62%; Activity (A549 [9]): 3.56%; viability at 4 µM (A549 [10]): 65.8%; Activity (A549 [11]): 28.45%; Activity (A549 [12]): 3.55%; viability at 8 µM (A549 [13]): 65.3%; Activity (A549 [14]): 29.73%; Activity (A549 [15]): 3.33%; Activity (A549 [19]): Dose-dependent effect; necrotic cells at 2 µM (A549 [16]): 2.42%; necrotic cells at 4 µM (A549 [17]): 2.19%; necrotic cells at 8 µM (A549 [18]): 1.64%
Cc1ccccc1Cn1cc(COc2ccc3c(=O)ccoc3c2)nn1	> 300 µM	> 100 µM	> 100 µM	15.3 µM	> 100 µM	> 100 µM	> 100 µM	
N#Cc1ccc(Cn2cc(COc3ccc4c(=O)ccoc4c3)nn2)cc1	> 300 µM	> 100 µM	> 100 µM	> 100 µM	> 100 µM	> 100 µM	> 100 µM	
O=c1ccoc2cc(OCc3cn(Cc4cccc(Cl)c4)nn3)ccc12	> 300 µM	> 100 µM	13.7 µM	> 100 µM	28.4 µM	12.9 µM	> 100 µM	
O=c1ccoc2cc(OCc3cn(Cc4cccc(F)c4)nn3)ccc12	> 300 µM	> 100 µM	> 100 µM	7.55 µM	> 100 µM	> 100 µM	> 100 µM	
O=c1ccoc2cc(OCc3cn(Cc4ccccc4Br)nn3)ccc12	> 300 µM	> 100 µM	> 100 µM	14.5 µM	> 100 µM	> 100 µM	> 100 µM	
O=c1ccoc2cc(OCc3cn(Cc4ccc([N+](=O)[O-])cc4)nn3)ccc12	> 300 µM	> 100 µM	> 100 µM	25.7 µM	> 100 µM	19.3 µM		
O=c1ccoc2cc(OCc3cn(Cc4cccc([N+](=O)[O-])c4)nn3)ccc12	> 300 µM	> 100 µM	9.45 µM	17.3 µM	14.1 µM	> 100 µM	> 100 µM	viability at 1 µM (A549 [4]): 86.7%; Activity (A549 [5]): 8.07%; Activity (A549 [6]): 3%; viability at 2 µM (A549 [7]): 80.1%; Activity (A549 [8]): 10.87%; Activity (A549 [9]): 3.39%; viability at 4 µM (A549 [10]): 74.7%; Activity (A549 [11]): 13.55%; Activity (A549 [12]): 6.36%; viability at 8 µM (A549 [13]): 70.6%; Activity (A549 [14]): 21.54%; Activity (A549 [15]): 5.68%; necrotic cells at 2 µM (A549 [16]): 5.68%; necrotic cells at 4 µM (A549 [17]): 5.44%; necrotic cells at 8 µM (A549 [18]): 4.16%
C#CCOc1ccc2c(=O)ccoc2c1	> 300 µM	> 100 µM	> 100 µM	64.7 µM	58.5 µM	> 100 µM	> 100 µM	
O=c1ccoc2cc(OCc3cn(Cc4ccc(Br)cc4)nn3)ccc12	> 300 µM	> 100 µM	> 100 µM	> 100 µM	96.4 µM	37.5 µM	> 100 µM	
N#Cc1cccc(Cn2cc(COc3ccc4c(=O)ccoc4c3)nn2)c1	> 300 µM	> 100 µM	14.3 µM	> 100 µM	24.4 µM	> 100 µM	> 100 µM	
O=c1ccoc2cc(OCc3cn(Cc4ccccc4)nn3)ccc12	> 300 µM	> 100 µM	> 100 µM	> 100 µM	> 100 µM	42.9 µM	> 100 µM	
O=c1ccoc2cc(OCc3cn(Cc4ccccc4Cl)nn3)ccc12	> 300 µM	> 100 µM	> 100 µM	> 100 µM	19.7 µM	23.5 µM		
Cc1cccc(Cn2cc(COc3ccc4c(=O)ccoc4c3)nn2)c1	> 300 µM	> 100 µM	20.3 µM	> 100 µM	22.4 µM	11.7 µM	16 µM	
Cc1ccc(Cn2cc(COc3ccc4c(=O)ccoc4c3)nn2)cc1	> 300 µM	> 100 µM	50.7 µM	> 100 µM	68.5 µM	10.4 µM	> 100 µM	
